Columns and labels:
Platelet [1] = assay: Inhibition of ADP-stimulated platelet aggregation in human platelet rich plasma by 96-well format based turbidimetric method; format: functional
In short: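 Citrated (ACD-A) donor blood was spun at 150g for 15 min at room temperature to give PRP. PRP was adjusted with PPP to 3 × 10^8 platelets/mL. Compound, diluted in NaCl, was preincubated with hPRP for 5 min before ADP was added.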

P2Y purinoceptor 12 = P2Y purinoceptor 12 (Homo sapiens, UniProt Q9H244); assay: Displacement of [33P]2-MeS-ADP from human recombinant P2Y12 receptor expressed in CHO cell membranes by scintillation counting method
Sequence of P2Y purinoceptor 12 (Q9H244 whole entry): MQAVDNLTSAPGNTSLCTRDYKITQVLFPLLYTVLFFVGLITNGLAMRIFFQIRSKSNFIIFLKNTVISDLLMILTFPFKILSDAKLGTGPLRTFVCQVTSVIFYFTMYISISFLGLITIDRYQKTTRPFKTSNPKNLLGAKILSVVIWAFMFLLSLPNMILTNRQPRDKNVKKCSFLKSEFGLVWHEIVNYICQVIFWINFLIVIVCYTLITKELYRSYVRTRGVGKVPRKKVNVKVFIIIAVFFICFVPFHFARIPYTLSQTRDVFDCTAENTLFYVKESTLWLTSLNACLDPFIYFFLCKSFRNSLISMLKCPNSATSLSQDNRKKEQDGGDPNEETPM

Platelet [2] = assay: Inhibition of ADP-stimulated platelet aggregation in human platelet rich plasma by light transmission aggregometry based Born method; format: functional, cell-based
Platelet [3] = assay: Inhibition of ADP-stimulated platelet aggregation in human isolated platelets by light transmission aggregometry based Born method; format: functional, cell-based
In short: (§1)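 Platelets were pelleted from PRP (430g, 20 min, room temperature) and resuspended in modified Tyrode's buffer (145 mM NaCl, 5 mM KCl, 5.5 mM glucose, 15 mM Hepes, pH 7.4). CaCl2 (0.5 mM final) was added for 2 min at 37 °C, then fibrinogen (1 mg/mL final), then antagonist. Agonist was ADP, collagen or thrombin (0.1 U/mL final). Born aggregometry with stirring; % inhibition from AUC; IC50 from at least triplicate runs.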

P2Y purinoceptor 1 = P2Y purinoceptor 1 (Homo sapiens, UniProt P47900); assay: Displacement of [33P]2-MeS-ADP from human recombinant P2Y1 receptor expressed in CHO cell membranes by scintillation counting method
Sequence of P2Y purinoceptor 1 (P47900 whole entry): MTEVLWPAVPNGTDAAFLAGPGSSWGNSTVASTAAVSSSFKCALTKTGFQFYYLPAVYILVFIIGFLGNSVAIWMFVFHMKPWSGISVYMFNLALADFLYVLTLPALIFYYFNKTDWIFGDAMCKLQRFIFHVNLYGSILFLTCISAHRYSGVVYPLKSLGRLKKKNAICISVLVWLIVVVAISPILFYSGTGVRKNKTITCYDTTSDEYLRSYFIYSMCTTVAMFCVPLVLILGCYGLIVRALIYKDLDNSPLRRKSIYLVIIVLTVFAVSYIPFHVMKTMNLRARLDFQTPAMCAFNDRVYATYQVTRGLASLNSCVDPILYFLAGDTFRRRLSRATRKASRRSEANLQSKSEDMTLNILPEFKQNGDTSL

Platelet [4] = assay: Inhibition of thrombin-stimulated platelet aggregation in human isolated platelets by light transmission aggregometry based Born method; format: functional, cell-based; in short: as §1
Platelet [5] = assay: Inhibition of collagen-stimulated platelet aggregation in human isolated platelets by light transmission aggregometry based Born method; format: functional, cell-based; in short: as §1
Canis familiaris = assay: Antiplatelet aggregatory activity in dog assessed as inhibition of ADP-induced platelet aggregation at 10 mg/kg after 24 hrs; format: functional; conditions: Canis lupus familiaris
In short: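 Ex vivo dog model: compound given orally at 10 mg/kg. Whole-blood platelet aggregation was measured by impedance 24 h after dosing, with ADP as agonist. Inhibition was calculated from mean area under the curve.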

SMILES	IC50 (Platelet [1]) [nM]	Ki (P2Y purinoceptor 12) [nM]	IC50 (Platelet [2]) [nM]	IC50 (Platelet [3]) [nM]	Ki (P2Y purinoceptor 1) [nM]	IC50 (Platelet [4]) [nM]	IC50 (Platelet [5]) [nM]	inhibition in vivo at 10 mg/kg (Canis familiaris) [%]
CCOC(=O)N1CCN(C(=O)[C@H](CCC(=O)O)NC(=O)c2cc(OCC(=O)N3CCC[C@H]3C(=O)N3CCCCC3)n(-c3ccccc3)n2)CC1	70	56	73					
CCCOC(=O)N1CCN(C(=O)[C@H](CCC(=O)O)NC(=O)c2cc(OCC(=O)N3CCC[C@H]3C(=O)NC3CCC3)n(-c3ccccc3)n2)CC1	21	3.1	30					
CCOC(=O)N1CCN(C(=O)[C@H](CCC(=O)O)NC(=O)c2cc(OCC(=O)N3CCC[C@H]3C(=O)NC3CCC3)n(-c3ccccc3)n2)CC1	25	7.3	9	7	> 20000	> 2000	> 2000	
CCOC(=O)COc1cc(C(=O)N[C@@H](CCC(=O)O)C(=O)N2CCN(C(=O)OCC)CC2)nn1-c1ccccc1	2250	372	2480					
CCOC(=O)N1CCN(C(=O)CNC(=O)c2cc(OCC(=O)N3CCC[C@H]3C(=O)NC3CCC3)n(-c3ccccc3)n2)CC1	90	107	100	99		> 2000	> 2000	
CCOC(=O)N1CCN(C(=O)[C@H](CCC(=O)O)NC(=O)c2cc(OCC(=O)N3CCC[C@H]3C(=O)NC(C)(C)C)n(-c3ccccc3)n2)CC1	17	41	70					
CCOC(=O)N1CCN(C(=O)[C@H](CCc2nnn[nH]2)NC(=O)c2cc(OCC(=O)N3CCC[C@H]3C(=O)NC3CCC3)n(-c3ccccc3)n2)CC1	40	5	69					
CCOC(=O)N1CCN(C(=O)[C@H](CCC(=O)O)NC(=O)c2cc(OC3(C(=O)OCC)CCC3)n(-c3ccccc3)n2)CC1	3300	139	2930	701	> 20000	> 2000	> 2000	
CCCCOC(=O)N1CCN(C(=O)CNC(=O)c2cc(OCC(=O)N3CCC[C@H]3C(=O)NC3CCC3)n(-c3ccccc3)n2)CC1	30	7.7	46	22	> 20000	> 2000	> 2000	73
CCOC(=O)N1CCN(C(=O)[C@H](CCC(=O)O)NC(=O)c2cc(OCC(=O)C3CC3)n(-c3ccccc3)n2)CC1	2600	249	2510					
CCOC(=O)N1CCN(C(=O)[C@H](CCC(=O)O)NC(=O)c2cc(OCC(=O)N3CCC[C@H]3C(=O)NCC3CCC3)n(-c3ccccc3)n2)CC1	100	19	72					

From ChEMBL document CHEMBL2169809, “Identification of high-affinity P2Y₁₂ antagonists based on a phenylpyrazole glutamic acid piperazine backbone” (J Med Chem, 2012)
